ChEMBL document CHEMBL2169822, “Discovery and optimization of 1,3,4-trisubstituted-pyrazolone derivatives as novel, potent, and nonsteroidal farnesoid X receptor (FXR) selective antagonists” (J Med Chem, 2012)
Active and inactive are the calls of the source. No cut-off for these calls is given here.

What was measured:
[1] = Agonist activity at GST tagged human recombinant FXRalphaLBD expressed in Escherichia coli BL21 cells assessed as SRC-1 co-activator association at 40 uM after 30 mins by HTRF assay; type: functional
How it was run: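 HTRF coactivator recruitment: 10 nM GST-human FXRαLBD (residues 238–473, E. coli BL21(DE3)), 0.83 nM anti-GST-Eu cryptate, 100 nM biotin-SRC1 peptide, 41.75 nM SA/XL665. Buffer was 50 mM Hepes pH 7.0, 125 mM KF, 0.125% CHAPS, 0.05% dry milk. Compound alone or with CDCA, 30 min at room temperature. Signal was 1000×(668/620 nm). Primary screen at 40 μM; IC50 as mean ± SE, three experiments.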

[2] = biological target: T1, Glucocorticoid receptor (Homo sapiens) (UniProt P04150); test: Agonist activity at recombinant glucocorticoid receptor LBD expressed in HEK293T cells co-expressing GAL4 DBD at 20 uM by transactivation assay; type: functional, cell-based; conditions: HEK-293T
T1 sequence (whole entry): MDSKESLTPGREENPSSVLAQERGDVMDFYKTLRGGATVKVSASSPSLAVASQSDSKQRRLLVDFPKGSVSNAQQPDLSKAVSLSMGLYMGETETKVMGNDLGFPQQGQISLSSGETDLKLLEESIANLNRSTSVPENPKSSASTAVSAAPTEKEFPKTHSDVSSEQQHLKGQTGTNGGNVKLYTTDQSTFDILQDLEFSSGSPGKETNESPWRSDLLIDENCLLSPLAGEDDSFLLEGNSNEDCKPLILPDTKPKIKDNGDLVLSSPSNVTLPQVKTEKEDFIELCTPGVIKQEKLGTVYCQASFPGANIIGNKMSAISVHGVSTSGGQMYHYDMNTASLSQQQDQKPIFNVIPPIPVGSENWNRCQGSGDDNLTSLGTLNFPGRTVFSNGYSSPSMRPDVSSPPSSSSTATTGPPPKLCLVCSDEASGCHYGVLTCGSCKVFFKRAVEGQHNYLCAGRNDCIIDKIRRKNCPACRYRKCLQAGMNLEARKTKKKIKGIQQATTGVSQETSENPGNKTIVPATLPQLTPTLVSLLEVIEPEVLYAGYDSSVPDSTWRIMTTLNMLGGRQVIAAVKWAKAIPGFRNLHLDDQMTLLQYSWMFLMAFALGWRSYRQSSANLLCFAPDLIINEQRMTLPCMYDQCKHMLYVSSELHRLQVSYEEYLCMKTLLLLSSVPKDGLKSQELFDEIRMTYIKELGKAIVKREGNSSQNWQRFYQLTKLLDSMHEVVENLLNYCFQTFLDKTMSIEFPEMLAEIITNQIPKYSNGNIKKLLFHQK
How it was run: (§1)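 One-hybrid assay in HEK293T cells cotransfected with a Gal4 DBD–NR-LBD fusion (RXRα, LXRα, GR, PR, PPARδ or PPARγ) plus UAS-TK-Luc reporter. Compound was 20 μM, given alone or with agonist: 9cRA 0.1 μM (RXRα), TO901317 0.5 μM (LXRα), dexamethasone 50 nM (GR), progesterone 100 nM (PR), GW1516 10 μM (PPARδ), rosiglitazone 10 μM (PPARγ). Luciferase read-out; three independent experiments.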

[3] = biological target: T2, Peroxisome proliferator-activated receptor gamma (Homo sapiens) (UniProt P37231); test: Antagonist activity at recombinant PPARgamma LBD expressed in HEK293T cells co-expressing GAL4 DBD assessed as inhibition of rosiglitazone-induced transactivation at 20 uM by luciferase reporter gene assay; type: functional, cell-based; conditions: HEK-293T; how it was run: as §1
T2 sequence (whole entry): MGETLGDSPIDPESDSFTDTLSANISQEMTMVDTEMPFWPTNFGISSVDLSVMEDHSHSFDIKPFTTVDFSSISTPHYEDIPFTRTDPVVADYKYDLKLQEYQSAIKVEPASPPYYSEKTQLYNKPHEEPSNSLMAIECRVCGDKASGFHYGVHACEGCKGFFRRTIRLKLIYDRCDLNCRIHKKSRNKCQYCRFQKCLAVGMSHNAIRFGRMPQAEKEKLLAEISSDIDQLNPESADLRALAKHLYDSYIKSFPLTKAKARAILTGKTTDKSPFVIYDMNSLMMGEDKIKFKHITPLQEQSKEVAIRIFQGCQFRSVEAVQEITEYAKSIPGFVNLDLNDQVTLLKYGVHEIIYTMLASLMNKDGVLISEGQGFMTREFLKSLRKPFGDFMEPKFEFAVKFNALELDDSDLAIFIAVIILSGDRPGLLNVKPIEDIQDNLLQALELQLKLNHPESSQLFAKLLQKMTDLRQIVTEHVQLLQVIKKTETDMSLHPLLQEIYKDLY

Mus musculus = test: Reduction of serum triglyceride level in cholesterol-fed C57BL/6 mouse at 50 mg/kg, po after 10 days; type: functional; design: scale not given: the % may be the effect or the level left
How it was run: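 Male C57BL/6 mice, 8–12 weeks old, were randomized into five groups of nine. Control mice had ground chow; the other groups had chow with 2% cholesterol. Compound (50 or 100 mg/kg) or reference (100 mg/kg) was suspended in 0.5% CMC-Na and given by oral gavage; control and vehicle mice got 0.5% CMC-Na. Serum and hepatic triglyceride and total cholesterol were measured.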

[4] = biological target: T3, Bile acid receptor (Homo sapiens) (UniProt Q96RI1); test: Antagonist activity at human FXR in human HepG2 cells assessed as reduction in triglyceride level at 10 uM after 24 hrs; type: functional, cell-based
T3 sequence (whole entry): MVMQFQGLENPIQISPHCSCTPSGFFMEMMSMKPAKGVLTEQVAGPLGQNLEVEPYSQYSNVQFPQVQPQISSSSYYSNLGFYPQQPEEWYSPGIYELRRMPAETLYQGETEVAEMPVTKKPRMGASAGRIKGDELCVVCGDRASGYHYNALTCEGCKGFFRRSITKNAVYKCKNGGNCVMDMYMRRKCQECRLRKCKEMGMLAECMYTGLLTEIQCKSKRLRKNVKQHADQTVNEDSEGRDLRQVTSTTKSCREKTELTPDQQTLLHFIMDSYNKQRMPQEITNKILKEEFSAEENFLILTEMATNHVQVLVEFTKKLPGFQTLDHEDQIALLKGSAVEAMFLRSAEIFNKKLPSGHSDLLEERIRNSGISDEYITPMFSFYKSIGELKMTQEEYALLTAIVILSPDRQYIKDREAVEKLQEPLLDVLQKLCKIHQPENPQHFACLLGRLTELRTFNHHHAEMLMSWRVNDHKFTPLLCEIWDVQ
How it was run: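 HepG2 cells were serum-starved overnight in FBS-free DMEM, then given DMSO or compound for 24 h in serum-free DMEM. Cells were lysed in RIPA buffer, sonicated on ice and centrifuged at 12000 rpm, 4 °C. Triglyceride and total cholesterol in the cleared lysate were measured by kits, with total protein by BCA. At least three experiments.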

[5] = Binding affinity to FXRalphaLBD assessed as increase in thermal stability
How it was run: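 DSC with 2 mg/mL FXRαLBD in 20 mM Tris-HCl, 50 mM NaCl, pH 8.0, with DMSO or compound at a compound:protein ratio of 5:1, against the dialysis buffer as reference. Scan was 10–110 °C at 90 °C/h, giving Tm.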

COc1cc(/C=C2\C(=O)N(c3cccc([N+](=O)[O-])c3)N=C2c2ccccc2)ccc1O
Activity [1]: <5%
Activity [2]: inactive
inhibition [3]: inactive
Activity (Mus musculus): 48.4%
inhibition [4]: 35.2%
Tm [5]: 58.7 °C
